Measured values published in ChEMBL document CHEMBL1177716, “Kinesin spindle protein (KSP) inhibitors with 2,3-fused indole scaffolds” (J Med Chem, 2010).
Active and inactive are the calls of the source. No cut-off for these calls is given here.

Legend:
HeLa = assay: Cell cycle arrest in human HeLa cells assessed as accumulation at M phase at 36 uM after 20 hrs by DAPI staining relative to taxol; format: functional; conditions: in the assay text read “at 32 uM” for “at 36 uM”
Procedure, shortened: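 HeLa cells were exposed to compound for 20 h and scored for M-phase arrest. Mitotic index was expressed as a percentage of the induction given by 0.1 μM taxol.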

[1] = target: T1, Kinesin-like protein KIF23 (Homo sapiens) (UniProt Q02241); assay: Inhibition of MKLP-1 ATPase activity at 20 uM
T1 sequence (whole entry): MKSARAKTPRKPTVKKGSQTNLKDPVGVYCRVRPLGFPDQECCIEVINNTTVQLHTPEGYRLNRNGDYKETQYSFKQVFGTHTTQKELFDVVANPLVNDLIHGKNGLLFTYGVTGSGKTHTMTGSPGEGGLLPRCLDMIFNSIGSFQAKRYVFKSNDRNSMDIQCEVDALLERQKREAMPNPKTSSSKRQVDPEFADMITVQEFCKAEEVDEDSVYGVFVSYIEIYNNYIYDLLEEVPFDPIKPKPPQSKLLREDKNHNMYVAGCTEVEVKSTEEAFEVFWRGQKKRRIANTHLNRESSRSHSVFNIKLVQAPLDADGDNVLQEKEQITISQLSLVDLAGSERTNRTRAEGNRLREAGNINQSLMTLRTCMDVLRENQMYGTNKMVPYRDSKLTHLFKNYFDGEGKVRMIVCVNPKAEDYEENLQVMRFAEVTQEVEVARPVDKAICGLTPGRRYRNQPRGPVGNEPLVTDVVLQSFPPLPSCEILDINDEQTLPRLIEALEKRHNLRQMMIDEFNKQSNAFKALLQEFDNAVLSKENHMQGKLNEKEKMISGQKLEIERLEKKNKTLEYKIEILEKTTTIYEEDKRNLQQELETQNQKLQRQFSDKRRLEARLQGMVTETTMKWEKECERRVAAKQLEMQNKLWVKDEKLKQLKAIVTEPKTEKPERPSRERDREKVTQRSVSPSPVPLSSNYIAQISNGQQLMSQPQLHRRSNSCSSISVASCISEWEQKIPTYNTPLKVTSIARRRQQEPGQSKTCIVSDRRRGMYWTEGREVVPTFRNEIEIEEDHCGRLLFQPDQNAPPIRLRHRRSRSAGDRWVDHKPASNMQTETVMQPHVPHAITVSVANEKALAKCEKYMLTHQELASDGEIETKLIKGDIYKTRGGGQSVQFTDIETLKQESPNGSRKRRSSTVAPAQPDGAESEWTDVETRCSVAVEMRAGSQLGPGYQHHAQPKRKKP

[2] = target: T2, Chromosome-associated kinesin KIF4A (Homo sapiens) (UniProt O95239); assay: Inhibition of KIF-4 ATPase activity at 20 uM
T2 sequence (whole entry): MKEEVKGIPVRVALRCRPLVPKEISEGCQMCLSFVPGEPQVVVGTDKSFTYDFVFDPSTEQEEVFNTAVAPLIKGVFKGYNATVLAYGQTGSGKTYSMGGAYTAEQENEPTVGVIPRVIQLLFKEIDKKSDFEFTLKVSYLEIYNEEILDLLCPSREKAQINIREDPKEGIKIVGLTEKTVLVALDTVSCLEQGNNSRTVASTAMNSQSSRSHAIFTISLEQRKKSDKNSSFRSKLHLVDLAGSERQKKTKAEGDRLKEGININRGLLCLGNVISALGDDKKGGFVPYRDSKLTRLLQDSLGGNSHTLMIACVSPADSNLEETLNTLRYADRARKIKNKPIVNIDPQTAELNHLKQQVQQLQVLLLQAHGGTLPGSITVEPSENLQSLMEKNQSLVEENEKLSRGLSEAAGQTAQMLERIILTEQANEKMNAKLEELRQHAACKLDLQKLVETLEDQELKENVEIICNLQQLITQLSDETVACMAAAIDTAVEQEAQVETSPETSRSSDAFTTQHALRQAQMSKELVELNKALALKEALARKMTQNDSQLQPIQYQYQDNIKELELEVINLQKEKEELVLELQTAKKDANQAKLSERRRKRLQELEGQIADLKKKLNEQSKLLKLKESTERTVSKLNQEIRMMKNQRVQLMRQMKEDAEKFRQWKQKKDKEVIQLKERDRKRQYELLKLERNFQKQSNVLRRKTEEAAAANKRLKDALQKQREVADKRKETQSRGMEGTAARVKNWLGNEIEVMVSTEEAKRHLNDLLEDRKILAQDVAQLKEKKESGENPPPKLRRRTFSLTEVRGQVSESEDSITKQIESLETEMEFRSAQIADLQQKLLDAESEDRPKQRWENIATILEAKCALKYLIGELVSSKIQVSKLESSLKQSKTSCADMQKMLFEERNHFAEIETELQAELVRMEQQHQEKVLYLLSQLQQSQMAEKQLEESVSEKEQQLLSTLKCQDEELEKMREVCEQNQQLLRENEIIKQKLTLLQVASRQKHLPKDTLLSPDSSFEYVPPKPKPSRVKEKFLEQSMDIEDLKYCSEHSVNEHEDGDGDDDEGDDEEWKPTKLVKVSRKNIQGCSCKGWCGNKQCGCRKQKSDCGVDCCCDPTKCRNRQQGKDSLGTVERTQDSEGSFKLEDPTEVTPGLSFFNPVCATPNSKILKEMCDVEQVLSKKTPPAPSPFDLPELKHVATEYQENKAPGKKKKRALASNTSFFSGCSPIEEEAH

Row | Compound | Activity (HeLa) | inhibition [1] | inhibition [2]
1 | FC(F)(F)c1ccc2[nH]c3ccccc3c2c1 | 57% | inactive | inactive
2 | FC(F)(F)c1ccc2c(c1)[nH]c1ccccc12 |  | inactive | inactive
3 | CC(C)(C)c1ccc2c(c1)[nH]c1ccccc12 | 37% | inactive | inactive
